Test results taken from ChEMBL document CHEMBL1208767, “Synthesis and structure-activity relationship of N-(3-azabicyclo[3.1.0]hex-6-ylmethyl)-5-(2-pyridinyl)-1,3-thiazol-2-amines derivatives as NPY Y5 antagonists” (Bioorg Med Chem Lett, 2010).
In brackets after ≈: the same amount, converted by molar mass.

Experiments:
[1] = target: T1, Neuropeptide Y receptor type 5 (Homo sapiens, UniProt Q15761); experiment: Antagonist activity at human NPY Y5 receptor expressed in HEK293 cells assessed as inhibition of calcium level by FLIPR assay; type: functional, cell-based
T1 sequence (Q15761 whole entry): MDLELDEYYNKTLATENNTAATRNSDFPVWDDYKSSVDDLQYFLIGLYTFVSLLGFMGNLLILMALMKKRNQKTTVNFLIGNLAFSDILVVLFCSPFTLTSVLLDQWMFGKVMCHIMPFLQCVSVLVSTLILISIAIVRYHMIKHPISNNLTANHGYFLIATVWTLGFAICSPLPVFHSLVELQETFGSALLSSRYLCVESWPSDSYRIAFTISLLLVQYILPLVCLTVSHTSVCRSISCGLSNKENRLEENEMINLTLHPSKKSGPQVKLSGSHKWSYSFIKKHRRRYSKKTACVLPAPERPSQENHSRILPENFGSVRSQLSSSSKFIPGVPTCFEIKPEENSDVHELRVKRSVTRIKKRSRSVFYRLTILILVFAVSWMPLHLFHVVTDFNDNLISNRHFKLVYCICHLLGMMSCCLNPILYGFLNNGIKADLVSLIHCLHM
Summary of the method: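 Functional antagonism measured at the human Y5 receptor stably expressed in HEK293 cells, by FLIPR calcium read-out in 384-well format. Results expressed as fpKi. At least two replicates; each determination within 0.3 log units of the mean.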

[2] = Ratio of drug level in brain to blood in rat at 0.5 mg/kg, iv after 1 hr by cassette dosing; type: ADME, organism-based; parameters: dose 0.5 mg/kg, route intravenous; settings: read-out: BBR
Summary of the method: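 Rats dosed at 0.5 mg/kg iv; brain and blood levels taken 1 h after iv dosing.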

[3] = target: T2, Neuropeptide Y receptor type 2 (Homo sapiens, UniProt P49146); experiment: Antagonist activity at human NPY Y2 receptor expressed in HEK293 cells assessed as inhibition of calcium level by FLIPR assay; type: functional, cell-based
T2 sequence (P49146 whole entry): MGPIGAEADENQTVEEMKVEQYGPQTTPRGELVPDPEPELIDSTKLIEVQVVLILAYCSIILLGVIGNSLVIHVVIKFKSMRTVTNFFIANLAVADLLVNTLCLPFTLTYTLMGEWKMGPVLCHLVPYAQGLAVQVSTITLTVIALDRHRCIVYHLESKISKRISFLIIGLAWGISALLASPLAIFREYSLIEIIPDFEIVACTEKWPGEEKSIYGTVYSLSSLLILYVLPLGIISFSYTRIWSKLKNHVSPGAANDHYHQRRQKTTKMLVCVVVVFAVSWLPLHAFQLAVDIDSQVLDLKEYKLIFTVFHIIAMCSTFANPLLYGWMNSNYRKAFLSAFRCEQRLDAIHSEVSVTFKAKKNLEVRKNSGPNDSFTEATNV

Cytochrome P450 1A2 = target: T3, Cytochrome P450 1A2 (Homo sapiens, UniProt P05177); experiment: Inhibition of CYP1A2; type: ADME
T3 sequence (P05177 whole entry): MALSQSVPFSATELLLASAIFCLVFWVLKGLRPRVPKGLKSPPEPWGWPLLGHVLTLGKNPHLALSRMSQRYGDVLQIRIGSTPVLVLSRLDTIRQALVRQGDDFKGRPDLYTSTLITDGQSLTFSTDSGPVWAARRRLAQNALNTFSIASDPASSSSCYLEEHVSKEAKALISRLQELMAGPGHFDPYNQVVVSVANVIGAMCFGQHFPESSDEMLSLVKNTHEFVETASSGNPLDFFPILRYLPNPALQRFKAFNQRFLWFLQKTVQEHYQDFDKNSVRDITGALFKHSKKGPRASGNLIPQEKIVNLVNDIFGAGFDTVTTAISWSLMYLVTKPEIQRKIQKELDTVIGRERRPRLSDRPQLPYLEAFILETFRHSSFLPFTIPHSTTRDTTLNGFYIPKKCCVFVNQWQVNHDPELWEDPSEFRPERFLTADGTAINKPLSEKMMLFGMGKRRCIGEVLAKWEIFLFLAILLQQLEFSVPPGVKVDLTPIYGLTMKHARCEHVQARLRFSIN

[4] = target: T4, Neuropeptide Y receptor type 1 (Homo sapiens, UniProt P25929); experiment: Antagonist activity at human NPY Y1 receptor expressed in HEK293 cells assessed as inhibition of calcium level by FLIPR assay; type: functional, cell-based
T4 sequence (P25929 whole entry): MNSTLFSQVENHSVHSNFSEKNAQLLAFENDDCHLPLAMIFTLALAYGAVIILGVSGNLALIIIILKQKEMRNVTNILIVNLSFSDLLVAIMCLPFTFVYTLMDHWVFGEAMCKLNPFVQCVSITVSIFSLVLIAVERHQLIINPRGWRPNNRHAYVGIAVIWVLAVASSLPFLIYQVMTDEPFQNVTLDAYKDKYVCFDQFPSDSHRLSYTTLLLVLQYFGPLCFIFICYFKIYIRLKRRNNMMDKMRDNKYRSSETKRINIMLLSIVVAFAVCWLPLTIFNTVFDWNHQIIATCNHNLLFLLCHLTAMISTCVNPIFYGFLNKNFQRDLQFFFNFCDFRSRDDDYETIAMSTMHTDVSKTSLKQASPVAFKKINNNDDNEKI

[5] = Oral bioavailability in rat at 1 mg/kg, po by cassette dosing; type: ADME, organism-based; settings: in vivo
Summary of the method: (§1)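 Rats dosed at 0.5 mg/kg iv and 1 mg/kg po.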

[6] = Solubility of the compound by high throughput chemiluminescent nitrogen detection method; type: physicochemical
[7] = Blood clearance in rat at 0.5 mg/kg, iv and 1 mg/kg, po by cassette dosing; type: ADME, organism-based; summary of the method: as §1
Cytochrome P450 2C19 = Cytochrome P450 2C19 (Homo sapiens, UniProt P33261); experiment: Inhibition of CYP2C19; type: ADME
Cytochrome P450 2C9 = Cytochrome P450 2C9 (Homo sapiens, UniProt P11712); experiment: Inhibition of CYP2C9; type: ADME
Cytochrome P450 3A4 = Cytochrome P450 3A4 (Homo sapiens, UniProt P08684); experiment: Inhibition of CYP3A4; type: ADME
Rattus norvegicus = experiment: Whole blood binding in rat at 0.5 mg/kg, iv and 1 mg/kg, po by equilibrium dialysis assay; type: ADME, organism-based; settings: in vivo
[8] = target: Voltage-gated inwardly rectifying potassium channel KCNH2 (Homo sapiens, UniProt Q12809); experiment: Inhibition of human ERG
Chain of Voltage-gated inwardly rectifying potassium channel KCNH2 (Q12809 whole entry): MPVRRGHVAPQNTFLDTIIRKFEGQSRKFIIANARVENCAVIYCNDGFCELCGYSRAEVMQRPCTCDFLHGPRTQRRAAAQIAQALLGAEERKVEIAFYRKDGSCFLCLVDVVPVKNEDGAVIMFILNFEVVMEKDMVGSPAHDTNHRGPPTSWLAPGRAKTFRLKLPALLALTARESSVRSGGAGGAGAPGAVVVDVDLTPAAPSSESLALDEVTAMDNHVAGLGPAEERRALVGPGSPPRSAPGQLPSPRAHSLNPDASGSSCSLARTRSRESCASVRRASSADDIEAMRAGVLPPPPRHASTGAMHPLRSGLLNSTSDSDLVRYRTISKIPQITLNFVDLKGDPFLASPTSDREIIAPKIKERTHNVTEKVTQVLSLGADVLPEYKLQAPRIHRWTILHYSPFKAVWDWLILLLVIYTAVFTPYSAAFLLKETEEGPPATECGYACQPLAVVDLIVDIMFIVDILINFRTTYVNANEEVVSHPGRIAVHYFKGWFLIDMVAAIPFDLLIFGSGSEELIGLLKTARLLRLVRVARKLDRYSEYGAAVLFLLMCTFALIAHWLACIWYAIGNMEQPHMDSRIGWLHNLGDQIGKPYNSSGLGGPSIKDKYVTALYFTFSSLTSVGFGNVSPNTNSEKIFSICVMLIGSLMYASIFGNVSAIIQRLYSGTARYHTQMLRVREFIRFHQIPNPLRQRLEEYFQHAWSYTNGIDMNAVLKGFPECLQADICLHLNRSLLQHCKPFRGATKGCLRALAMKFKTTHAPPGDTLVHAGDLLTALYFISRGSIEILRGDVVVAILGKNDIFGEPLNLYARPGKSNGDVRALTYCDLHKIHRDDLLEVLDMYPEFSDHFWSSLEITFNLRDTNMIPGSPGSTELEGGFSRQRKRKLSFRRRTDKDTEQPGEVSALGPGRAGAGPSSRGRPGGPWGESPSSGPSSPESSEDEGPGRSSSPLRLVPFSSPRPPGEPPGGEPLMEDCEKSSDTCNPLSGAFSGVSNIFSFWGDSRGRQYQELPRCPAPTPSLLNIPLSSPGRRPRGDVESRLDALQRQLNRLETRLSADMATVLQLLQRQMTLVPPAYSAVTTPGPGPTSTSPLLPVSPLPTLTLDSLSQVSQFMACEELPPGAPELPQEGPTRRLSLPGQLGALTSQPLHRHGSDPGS

Chain of Cytochrome P450 3A4 (P08684 whole entry): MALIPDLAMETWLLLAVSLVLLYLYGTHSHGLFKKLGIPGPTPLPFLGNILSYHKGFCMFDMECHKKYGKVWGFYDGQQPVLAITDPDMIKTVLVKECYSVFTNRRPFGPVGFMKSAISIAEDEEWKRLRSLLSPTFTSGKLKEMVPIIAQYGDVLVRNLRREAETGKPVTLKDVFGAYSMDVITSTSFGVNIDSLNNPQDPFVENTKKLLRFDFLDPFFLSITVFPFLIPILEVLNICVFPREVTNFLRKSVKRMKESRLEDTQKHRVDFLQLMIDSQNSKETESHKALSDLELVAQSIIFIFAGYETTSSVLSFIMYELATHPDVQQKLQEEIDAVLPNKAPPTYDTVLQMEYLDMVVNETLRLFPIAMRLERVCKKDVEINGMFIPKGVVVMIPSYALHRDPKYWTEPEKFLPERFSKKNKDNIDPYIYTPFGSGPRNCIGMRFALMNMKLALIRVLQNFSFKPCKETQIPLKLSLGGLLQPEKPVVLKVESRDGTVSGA
Chain of Cytochrome P450 2C9 (P11712 whole entry): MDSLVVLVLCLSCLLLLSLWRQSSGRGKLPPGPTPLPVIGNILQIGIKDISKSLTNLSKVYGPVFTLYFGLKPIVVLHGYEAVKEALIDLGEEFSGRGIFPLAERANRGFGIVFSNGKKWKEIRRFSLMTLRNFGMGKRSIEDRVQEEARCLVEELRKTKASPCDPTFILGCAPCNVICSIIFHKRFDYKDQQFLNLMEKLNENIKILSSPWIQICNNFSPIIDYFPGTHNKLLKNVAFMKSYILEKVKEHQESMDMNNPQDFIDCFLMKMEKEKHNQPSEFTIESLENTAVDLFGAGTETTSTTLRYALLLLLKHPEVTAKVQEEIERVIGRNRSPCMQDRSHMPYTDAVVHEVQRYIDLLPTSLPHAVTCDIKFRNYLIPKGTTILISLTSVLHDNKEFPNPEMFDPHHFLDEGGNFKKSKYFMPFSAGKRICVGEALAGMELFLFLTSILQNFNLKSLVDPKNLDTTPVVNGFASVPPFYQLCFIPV
Chain of Cytochrome P450 2C19 (P33261 whole entry): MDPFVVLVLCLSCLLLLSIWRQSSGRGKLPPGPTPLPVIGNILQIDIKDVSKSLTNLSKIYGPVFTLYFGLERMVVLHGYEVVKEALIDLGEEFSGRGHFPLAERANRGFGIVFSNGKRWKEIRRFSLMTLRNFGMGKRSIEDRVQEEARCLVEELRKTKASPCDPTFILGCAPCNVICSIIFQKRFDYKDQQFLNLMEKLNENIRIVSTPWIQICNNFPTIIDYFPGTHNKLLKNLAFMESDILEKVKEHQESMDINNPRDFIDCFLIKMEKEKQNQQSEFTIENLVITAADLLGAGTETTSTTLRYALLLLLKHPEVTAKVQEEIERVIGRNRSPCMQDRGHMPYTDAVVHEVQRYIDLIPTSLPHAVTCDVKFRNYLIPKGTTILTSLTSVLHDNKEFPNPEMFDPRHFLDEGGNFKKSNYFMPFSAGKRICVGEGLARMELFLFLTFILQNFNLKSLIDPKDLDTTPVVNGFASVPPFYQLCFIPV

Compound | Ki [1] [nM] | also measured
CC(=O)N1C[C@@H]2[C@H](CNc3nc(-c4ccccn4)cs3)[C@@H]2C1 | 2510 | 
c1ccc(-c2csc(NC[C@H]3[C@@H]4CNC[C@@H]43)n2)nc1 | 1000 | 
O=C(c1ccncc1)N1C[C@@H]2[C@H](CNc3nc(-c4ccccn4)cs3)[C@@H]2C1 | 50.1 | 
O=C(N1C[C@@H]2[C@H](CNc3nc(-c4ccccn4)cs3)[C@@H]2C1)C1(c2ccccc2)CC1 | 0.794 | 
Cc1cc(C)cc(CN2C[C@@H]3[C@H](CNc4nc(-c5ccccn5)cs4)[C@@H]3C2)c1 | 3.98 | 
CC(C(=O)N1C[C@@H]2[C@H](CNc3nc(-c4ccccn4)cs3)[C@@H]2C1)C(C)c1ccccc1 (stereo partly drawn) | 5.01 | 
O=C([C@H]1C[C@@H]1c1ccccc1)N1C[C@@H]2[C@H](CNc3nc(-c4ccccn4)cs3)[C@@H]2C1 | 0.794 | 
CC(c1ccccc1)N1C[C@@H]2[C@H](CNc3nc(-c4ccccn4)cs3)[C@@H]2C1 (stereo partly drawn) | 1.26 | 
FC(F)(F)c1ccc(Nc2nc(-c3ccccn3)cs2)cc1 | 15.8 | Kp at 1 h [2]: 4.2; Ki [3]: > 31600 nM; IC50 (Cytochrome P450 1A2): < 100 nM; Ki [4]: > 31600 nM; bioavailability [5]: 30%
O=C(c1cccnc1)N1C[C@@H]2[C@H](CNc3nc(-c4ccccn4)cs3)[C@@H]2C1 | 5.01 | 
CC(C)C(=O)N1C[C@@H]2[C@H](CNc3nc(-c4ccccn4)cs3)[C@@H]2C1 | 2.51 | solubility [6]: 120 µg/mL (≈ 350 µM); Kp at 1 h [2]: 0.7; clearance [7]: 137 mL/min/kg; IC50 (Cytochrome P450 2C19): ≥ 7000 nM; IC50 (Cytochrome P450 1A2): ≥ 7000 nM; IC50 (Cytochrome P450 2C9): ≥ 7000 nM; IC50 (Cytochrome P450 3A4): ≥ 7000 nM; bioavailability [5]: 6%
O=C(C1CCOC1)N1C[C@@H]2[C@H](CNc3nc(-c4ccccn4)cs3)[C@@H]2C1 (stereo partly drawn) | 7.94 | Kp at 1 h [2]: < 0.5; clearance [7]: 98 mL/min/kg; IC50 (Cytochrome P450 2C19): > 10000 nM; Activity (Rattus norvegicus): 74%; IC50 (Cytochrome P450 1A2): > 10000 nM; IC50 (Cytochrome P450 2C9): > 10000 nM; IC50 [8]: 2000 nM; IC50 (Cytochrome P450 3A4): > 10000 nM; bioavailability [5]: 15%
O=C(C1CCCO1)N1C[C@@H]2[C@H](CNc3nc(-c4ccccn4)cs3)[C@@H]2C1 (stereo partly drawn) | 5.01 | 
O=C(c1cccc(F)c1)N1C[C@@H]2[C@H](CNc3nc(-c4ccccn4)cs3)[C@@H]2C1 | 1 | 
O=C(c1cc(F)cc(F)c1)N1C[C@@H]2[C@H](CNc3nc(-c4ccccn4)cs3)[C@@H]2C1 | 1.58 | 
O=C(C1CCOCC1)N1C[C@@H]2[C@H](CNc3nc(-c4ccccn4)cs3)[C@@H]2C1 | 31.6 | 
Fc1cc(F)cc(CN2C[C@@H]3[C@H](CNc4nc(-c5ccccn5)cs4)[C@@H]3C2)c1 | 0.631 | 
CC(C)CN1C[C@@H]2[C@H](CNc3nc(-c4ccccn4)cs3)[C@@H]2C1 | 3.98 | 

Continued, in another order:

Ki [1] [nM] | Compound | also measured
0.631 | O=C(CCc1ccccc1)N1C[C@@H]2[C@H](CNc3nc(-c4ccccn4)cs3)[C@@H]2C1 | 
1 | O=C(Cc1ccccc1)N1C[C@@H]2[C@@H](CNc3nc(-c4ccccn4)cs3)[C@@H]2C1 | 
1 | O=C(Cc1ccccc1)N1C[C@@H]2[C@H](CNc3nc(-c4ccccn4)cs3)[C@@H]2C1 | 
2.51 | O=C(c1ccccc1)N1C[C@@H]2[C@H](CNc3nc(-c4ccccn4)cs3)[C@@H]2C1 | 
0.398 | CC(C(=O)N1C[C@@H]2[C@H](CNc3nc(-c4ccccn4)cs3)[C@@H]2C1)c1ccccc1 (stereo partly drawn) | 
6.31 | O=C(CCc1ccccc1)N1C[C@@H]2[C@@H](CNc3nc(-c4ccccn4)cs3)[C@@H]2C1 | 
12.6 | O=C(c1ccccc1)N1C[C@@H]2[C@@H](CNc3nc(-c4ccccn4)cs3)[C@@H]2C1 | 
1.58 | c1ccc(CN2C[C@@H]3[C@H](CNc4nc(-c5ccccn5)cs4)[C@@H]3C2)cc1 | 
